Laboratory results from ChEMBL document CHEMBL1165950, “Design and synthesis of new potent anticancer pyrazoles with high FLT3 kinase inhibitory selectivity” (Bioorg Med Chem, 2010).

How the values were obtained:
Format in all cases: functional
U-251 = experiment: Cytotoxicity against human U251 cells assessed as cell growth at 0.01 uM after 48 hrs by sulforhodamine B assay; conditions: U-251, 48 h, read-out: Activity
OVCAR-8 [1] = experiment: Growth inhibition of human OVCAR8 cells after 48 hrs by sulforhodamine B assay; conditions: OVCAR-8, 48 h; for CC50: read-out: LC50 (the source's name)
How it was run: (§1)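 NCI 60-cell screen, five-dose mode. Cells grown in RPMI 1640 with 5% FBS and 2 mM L-glutamine and plated at 5000-40,000 cells/well according to doubling time. After 24 h preincubation, a Tz plate was TCA-fixed. Five concentrations (10-fold or 1/2 log dilutions) were applied for 48 h at 37 °C. SRB staining read at 515 nm. IC50 taken from [(Ti-Tz)/(C-Tz)]×100 = 50.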

COLO 205 [2] = experiment: Cytotoxicity against human COLO205 cells assessed as cell growth at 1 uM after 48 hrs by sulforhodamine B assay; conditions: COLO 205, 48 h, read-out: Activity
How it was run: (§2)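 NCI-60 five-dose screen. Cells were grown in RPMI 1640 with 5% FBS and 2 mM L-glutamine, plated at 5000–40,000 cells/well and preincubated for 24 h. Time-zero plates were TCA-fixed. DMSO-solubilized drug was added at five concentrations (10-fold or ½-log serial dilutions) for 48 h at 37 °C, 5% CO2. Cells were TCA-fixed, stained with 0.4% SRB and read at 515 nm. Percent growth used time-zero, control and test absorbances.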

NCI-H322M = experiment: Cytotoxicity against human NCI-H322M cells assessed as cell growth at 100 nM after 48 hrs by sulforhodamine B assay; conditions: read-out: Activity
K562 = experiment: Growth inhibition of human K562 cells after 48 hrs by sulforhodamine B assay; conditions: K562, 48 h; how it was run: as §1
TK-10 = experiment: Cytotoxicity against human TK10 cells assessed as cell growth at 10 uM after 48 hrs by sulforhodamine B assay; conditions: TK-10, 48 h, read-out: Activity
COLO 205 [3] = experiment: Cytotoxicity against human COLO205 cells assessed as cell growth at 10 uM; conditions: read-out: Activity
How it was run: (§3)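 Single-dose NCI-60 screen at 10 µM. Cells were grown in RPMI 1640 with 5% FBS and 2 mM L-glutamine, then treated for 48 h at 37 °C. Protein was measured by SRB staining with absorbance at 515 nm. Percentage growth was recorded, and inhibition percentage was calculated as 100 minus growth percentage.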

NCI-H23 = experiment: Cytotoxicity against human NCI-H23 cells assessed as cell growth at 10 uM after 48 hrs by sulforhodamine B assay; conditions: NCI-H23, 48 h, read-out: Activity
OVCAR-4 = experiment: Cytotoxicity against human OVCAR4 cells assessed as cell growth at 10 uM; conditions: read-out: Activity
How it was run: (§4)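 NCI-60 screen: cells grown in RPMI 1640 with 5% FBS and 2 mM L-glutamine, plated at 5000–40,000 cells/well according to doubling time, and preincubated 24 h at 37 °C, 5% CO2. The single 10 µM dose (DMSO stock) was added, then incubated 48 h. Cells were TCA-fixed and stained with 0.4% SRB, read at 515 nm, and growth % calculated against time-zero and control plates.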

OVCAR-8 [4] = experiment: Cytotoxicity against human OVCAR8 cells assessed as cell growth at 10 uM; conditions: read-out: Activity; how it was run: as §4
UACC-257 = experiment: Growth inhibition of human UACC257 cells after 48 hrs by sulforhodamine B assay; conditions: UACC-257, 48 h; for CC50: read-out: LC50 (the source's name); how it was run: as §1
NCI-H460 [5] = experiment: Cytotoxicity against human NCI-H460 cells assessed as cell growth at 10 uM; conditions: read-out: Activity; how it was run: as §4
OVCAR-5 = experiment: Cytotoxicity against human OVCAR5 cells assessed as cell growth at 100 nM after 48 hrs by sulforhodamine B assay; conditions: OVCAR-5, 48 h, read-out: Activity
SK-OV-3 = experiment: Cytotoxicity against human SKOV3 cells assessed as cell growth at 0.001 uM after 48 hrs by sulforhodamine B assay; conditions: SK-OV-3, 48 h, read-out: Activity
Malme-3M = experiment: Cytotoxicity against human MALME-3M cells assessed as cell growth at 0.01 uM after 48 hrs by sulforhodamine B assay; conditions: read-out: Activity
HT-29 [6] = experiment: Cytotoxicity against human HT-29 cells assessed as cell growth at 0.001 uM after 48 hrs by sulforhodamine B assay; conditions: HT-29, 48 h, read-out: Activity
SNB-75 = experiment: Cytotoxicity against human SNB75 cells assessed as cell growth at 0.01 uM after 48 hrs by sulforhodamine B assay; conditions: SNB-75, 48 h, read-out: Activity
IGROV-1 = experiment: Cytotoxicity against human IGROV1 cells assessed as cell growth at 100 nM after 48 hrs by sulforhodamine B assay; conditions: IGROV-1, 48 h, read-out: Activity
[7] = Cytotoxicity against human Hs 578T cells assessed as cell growth at 0.01 uM after 48 hrs by sulforhodamine B assay; conditions: read-out: Activity
MDA-MB-468 = experiment: Cytotoxicity against human MDA-MB-468 cells assessed as cell growth at 0.01 uM after 48 hrs by sulforhodamine B assay; conditions: MDA-MB-468, 48 h, read-out: Activity
PC-3 = experiment: Cytotoxicity against human PC3 cells assessed as cell growth at 1 uM after 48 hrs by sulforhodamine B assay; conditions: PC-3, 48 h, read-out: Activity
MOLT-4 = experiment: Cytotoxicity against human MOLT4 cells assessed as cell growth at 1 uM after 48 hrs by sulforhodamine B assay; conditions: MOLT-4, 48 h, read-out: Activity
SNB-19 = experiment: Cytotoxicity against human SNB19 cells assessed as cell growth at 1 uM after 48 hrs by sulforhodamine B assay; conditions: SNB-19, 48 h, read-out: Activity
HT-29 [8] = experiment: Cytotoxicity against human HT-29 cells assessed as cell growth at 10 uM; conditions: read-out: Activity; how it was run: as §3
UACC-62 = experiment: Cytotoxicity against human UACC62 cells assessed as cell growth at 1 uM after 48 hrs by sulforhodamine B assay; conditions: UACC-62, 48 h, read-out: Activity
CCRF-CEM = experiment: Cytotoxicity against human CCRF-CEM cells assessed as cell growth at 100 nM after 48 hrs by sulforhodamine B assay; conditions: read-out: Activity; how it was run: as §2
NCI-H460 [9] = experiment: Cytotoxicity against human NCI-H460 cells assessed as cell growth at 10 uM after 48 hrs by sulforhodamine B assay; conditions: NCI-H460, 48 h, read-out: Activity
HL-60(TB) = experiment: Cytotoxicity against human HL-60(TB) cells assessed as cell growth at 1 uM after 48 hrs by sulforhodamine B assay; conditions: HL-60, 48 h, read-out: Activity
How it was run: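 NCI 60-cell panel. Cells are grown in RPMI 1640 with 5% FBS and 2 mM L-glutamine, seeded at 5000–40,000 cells/well according to doubling time, and preincubated 24 h. Time-zero plates are TCA-fixed. Compound from DMSO stock is given at five 10-fold or 1/2-log concentrations for 48 h at 37 °C, 5% CO2. Suspension cells are fixed with 80% TCA (final 16%) and SRB-stained, with absorbance at 515 nm. Percent growth is derived from Tz, control and test readings.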

Structure (SMILES)	growth at 0.01 µM (U-251) [%]	GI50 (OVCAR-8 [1]) [µM]	TGI (OVCAR-8 [1]) [µM]	CC50 (OVCAR-8 [1]) [µM]	growth at 1 µM (COLO 205 [2]) [%]	growth at 0.1 µM (NCI-H322M) [%]	GI50 (K562) [µM]	LC50 (50% net cell kill) (K562) [µM]	TGI (K562) [µM]	growth at 10 µM (TK-10) [%]	growth at 10 µM (COLO 205 [3]) [%]	growth at 10 µM (NCI-H23) [%]	growth at 10 µM (OVCAR-4) [%]	growth at 10 µM (OVCAR-8 [4]) [%]	GI50 (UACC-257) [µM]	TGI (UACC-257) [µM]	CC50 (UACC-257) [µM]	growth at 10 µM (NCI-H460 [5]) [%]	growth at 0.1 µM (OVCAR-5) [%]	growth at 0.001 µM (SK-OV-3) [%]	further results
COc1cc(C)cc(-c2nn(CC#N)cc2-c2ccc(-c3cccc(C(C)=O)c3)nc2)c1	92	3.16	35.2	> 100	-55	95	0.365	> 100	> 100	-29	-44.6	-1	31.7	31.4	3.61	> 100	> 100	17.4	68	86	growth at 0.01 µM (Malme-3M): 85%; growth at 0.001 µM (HT-29 [6]): 95%; growth at 0.01 µM (SNB-75): 83%; growth at 0.1 µM (IGROV-1): 88%; growth at 0.01 µM [7]: 100%; growth at 0.01 µM (MDA-MB-468): 82%; growth at 1 µM (PC-3): 20%; growth at 1 µM (MOLT-4): 19%; growth at 1 µM (SNB-19): 39%; growth at 10 µM (HT-29 [8]): 3.66%; growth at 1 µM (UACC-62): 38%; growth at 0.1 µM (CCRF-CEM): 77%; growth at 10 µM (NCI-H460 [9]): -81%; growth at 1 µM (HL-60(TB)): 2%
COc1cc(C)cc(-c2nn(CC#N)cc2-c2ccnc(-c3ccc(N(C)C)cc3)c2)c1	105	0.522	41.6	> 100	-74	49	0.161	> 100	> 100	-3	-73.2	5	17.1	12	0.448	> 100	> 100	2.65	79	105	growth at 0.01 µM (Malme-3M): 91%; growth at 0.001 µM (HT-29 [6]): 103%; growth at 0.01 µM (SNB-75): 98%; growth at 0.1 µM (IGROV-1): 16%; growth at 0.01 µM [7]: 100%; growth at 0.01 µM (MDA-MB-468): 74%; growth at 1 µM (PC-3): 17%; growth at 1 µM (MOLT-4): 13%; growth at 1 µM (SNB-19): 19%; growth at 10 µM (HT-29 [8]): -7.04%; growth at 1 µM (UACC-62): 12%; growth at 0.1 µM (CCRF-CEM): 24%; growth at 10 µM (NCI-H460 [9]): -51%; growth at 1 µM (HL-60(TB)): -1%
COc1cc(C)cc(-c2c(-c3ccnc(-c4ccc(C(C)=O)cc4)c3)cnn2CC#N)c1	89	2.86	> 100	> 100	-78	100	0.795	> 100	> 100	60	42.6	18	80.2	80.1	5.24	> 100	> 100	104	89	86	growth at 0.01 µM (Malme-3M): 93%; growth at 0.001 µM (HT-29 [6]): 110%; growth at 0.01 µM (SNB-75): 78%; growth at 0.1 µM (IGROV-1): 83%; growth at 0.01 µM [7]: 98%; growth at 0.01 µM (MDA-MB-468): 84%; growth at 1 µM (PC-3): 24%; growth at 1 µM (MOLT-4): 7%; growth at 1 µM (SNB-19): 60%; growth at 10 µM (HT-29 [8]): 15.2%; growth at 1 µM (UACC-62): 25%; growth at 0.1 µM (CCRF-CEM): 84%; growth at 10 µM (NCI-H460 [9]): 2%; growth at 1 µM (HL-60(TB)): 20%
COc1cc(C)cc(-c2c(-c3ccnc(-c4ccc(N(C)C)cc4)c3)cnn2CC#N)c1	41	0.236	> 100	> 100	3	20	0.0584	> 100	3.82	34	-71.1	17	26	25.4	0.0359	> 100	> 100	-5.33	53	102	growth at 0.01 µM (Malme-3M): 34%; growth at 0.001 µM (HT-29 [6]): 94%; growth at 0.01 µM (SNB-75): 65%; growth at 0.1 µM (IGROV-1): 2%; growth at 0.01 µM [7]: 58%; growth at 0.01 µM (MDA-MB-468): -10%; growth at 1 µM (PC-3): 13%; growth at 1 µM (MOLT-4): -2%; growth at 1 µM (SNB-19): 36%; growth at 10 µM (HT-29 [8]): -33.3%; growth at 1 µM (UACC-62): 18%; growth at 0.1 µM (CCRF-CEM): 11%; growth at 10 µM (NCI-H460 [9]): -55%; growth at 1 µM (HL-60(TB)): -27%
Cc1cc(O)cc(-c2nn(CC#N)cc2-c2ccnc(-c3ccc(N(C)C)cc3)c2)c1	94	4.2	69.4	> 100	-59	93	2.55	> 100	32.8	-14	38.9	-37	29.9	45	4.35	35.6	> 100	25.6	97	92	growth at 0.01 µM (Malme-3M): 92%; growth at 0.001 µM (HT-29 [6]): 101%; growth at 0.01 µM (SNB-75): 75%; growth at 0.1 µM (IGROV-1): 87%; growth at 0.01 µM [7]: 95%; growth at 0.01 µM (MDA-MB-468): 91%; growth at 1 µM (PC-3): 18%; growth at 1 µM (MOLT-4): 11%; growth at 1 µM (SNB-19): 28%; growth at 10 µM (HT-29 [8]): 20.5%; growth at 1 µM (UACC-62): 10%; growth at 0.1 µM (CCRF-CEM): 96%; growth at 10 µM (NCI-H460 [9]): -59%; growth at 1 µM (HL-60(TB)): 2%
